From ChEMBL document CHEMBL1135972 (J Med Chem, 2002)
Values after ≈ are worked out from the molar mass of the structure shown.

Tests used:
WIL2 [1] = experiment: Growth inhibitory activity against human lymphoblastoid W1L2 cell line; format: functional, cell-based
Procedure, shortened: (§1)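 IC50 read by cell counting. For the folate-rescue arm, W1L2 medium carried 10 μM thymidine plus 50 μM hypoxanthine. Values are mean ± SD or individual results.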

WIL2 [2] = experiment: Growth inhibitory activity against human lymphoblastoid W1L2 cell line in presence of 10 uM thymidine/50 uM hypoxanthine; format: functional, cell-based; procedure, shortened: as §1
[3] = Growth inhibitory activity against human lymphoblastoid W1L2:R865 cell line; format: functional, cell-based; procedure, shortened: as §1
[4] = Solubility at pH 6.0 was determined; format: physicochemical; conditions: buffer
Procedure, shortened: (§2)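 About 2 mg solid shaken 18 h at 25 °C in the dark, then settled 30 min. pH rechecked (±0.2, readjusted, then 60 min re-equilibration). Centrifuged 1000g 15 min, 0.2 μm filtered, diluted 1:1 with MeCN. Assayed by RP18 HPLC, UV 295 nm, against a 3-point standard curve.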

[5] = Solubility at pH 7.4 was determined; format: physicochemical; conditions: buffer; procedure, shortened: as §2
[6] = Solubility at pH 6.0; format: physicochemical; conditions: buffer; procedure, shortened: as §2
[7] = Solubility at pH 7.4; format: physicochemical; conditions: buffer; procedure, shortened: as §2
Proteasome = experiment: Chymotryptic inhibitory activity against 26S proteasome; format: functional, subcellular

solubility [4] | solubility [5] | solubility [6] | solubility [7] | IC50 (Proteasome) | Structure (SMILES) | IC50 (WIL2 [1]) | IC50 (WIL2 [2]) | IC50 [3]
 |  |  |  |  | C#CCN(Cc1cc2c(=O)n(C)c(CN(CC)CC)nc2cc1Cl)c1ccc(C(=O)NCc2cccnc2)cc1 | 0.71 nM | 0.73 nM | > 50000 nM
1760 µM (≈ 1060 µg/mL) | 286 µM (≈ 171 µg/mL) |  |  |  | C#CCN(Cc1cc2c(=O)n(C)c(CN3CCN(CC)CC3)nc2cc1Cl)c1ccc(C(=O)NCc2cccnc2)cc1 | 0.78 nM | 0.78 nM | 22000 nM
23 µM (≈ 14.9 µg/mL) | 5 µM (≈ 3.23 µg/mL) |  |  |  | C#CCN(Cc1cc2c(=O)n(C)c(CN3CCN(c4ccccc4)CC3)nc2cc1Cl)c1ccc(C(=O)NCc2cccnc2)cc1 | 7.2 nM | 5.4 nM | 940 nM
2 µM (≈ 1.34 µg/mL) | 2 µM (≈ 1.34 µg/mL) |  |  |  | C#CCN(Cc1cc2c(=O)n(CC(=O)N(CC)CC)c(CN3CCCCC3)nc2cc1Cl)c1ccc(C(=O)NCc2cccnc2)cc1 | 9.4 nM | 8.4 nM | 19000 nM
992 µM (≈ 609 µg/mL) | 75 µM (≈ 46.1 µg/mL) |  |  |  | C#CCN(Cc1cc2c(=O)n(C)c(CN3CCN(CCO)CC3)nc2cc1Cl)c1ccc(C(=O)NCc2cccnc2)cc1 | 7 nM | 7.1 nM | 22000 nM
 |  | < 1 µM | 2.3 µM (≈ 1.19 µg/mL) |  | C#CCN(Cc1cc2c(O)nc(C)nc2cc1Br)c1ccc(C(=O)NCc2cccnc2)cc1 | 2.8 nM | 2.2 nM | 610 nM
636 µM (≈ 372 µg/mL) | 146 µM (≈ 85.3 µg/mL) |  |  | 3000 nM | C#CCN(Cc1cc2c(=O)n(C)c(CN3CCN(C)CC3)nc2cc1Cl)c1ccc(C(=O)NCc2cccnc2)cc1 | 0.49 nM | 0.32 nM | 13000 nM
 |  |  |  |  | C#CCN(Cc1cc2c(=O)n(C)c(CN3CCCC3)nc2cc1Cl)c1ccc(C(=O)NCc2cccnc2)cc1 | 0.7 nM | 0.76 nM | 24000 nM
80 µM (≈ 47 µg/mL) | 6 µM (≈ 3.52 µg/mL) |  |  |  | C#CCN(Cc1cc2c(=O)n(C)c(CN3CCCCC3)nc2cc1Cl)c1ccc(C(=O)NCCCn2cncn2)cc1 | 840 nM | 800 nM | 20000 nM
 |  |  |  |  | C#CCN(Cc1cc2c(=O)n(CC(=O)N3CCCCC3)c(CN3CCCCC3)nc2cc1Cl)c1ccc(C(=O)NCc2cccnc2)cc1 | 8.4 nM | 7.4 nM | > 50000 nM
 |  |  |  |  | C#CCN(Cc1cc2c(=O)n(CC(=O)OC)c(CN3CCCCC3)nc2cc1Cl)c1ccc(C(=O)NCc2cccnc2)cc1 | 11 nM | 9.6 nM | 23000 nM
 |  |  |  |  | C#CCN(Cc1cc2c(=O)n(C)c(CN3CCCCC3)nc2cc1Cl)c1ccc(C(=O)NCc2cccnc2)cc1 | 0.8 nM | 0.78 nM | 14000 nM
 |  |  |  |  | C#CCN(Cc1cc2c(=O)n(C)c(CN3CCC[C@H]3C(=O)OC)nc2cc1Cl)c1ccc(C(=O)NCc2cccnc2)cc1 | 18 nM | 14 nM | 24000 nM
3 µM (≈ 1.71 µg/mL) | 2 µM (≈ 1.14 µg/mL) |  |  |  | C#CCN(Cc1cc2c(=O)n(C)c(CN3CCOCC3)nc2cc1Cl)c1ccc(C(=O)NCc2cccnc2)cc1 | 2 nM | 2 nM | 19000 nM
934 µM (≈ 561 µg/mL) | 96 µM (≈ 57.7 µg/mL) |  |  |  | C#CCN(Cc1cc2c(=O)n(C)c(CN3CCN(C)CC3)nc2cc1Cl)c1ccc(C(=O)NCCCn2ccnc2)cc1 | 2.1 nM | 2.3 nM | 18000 nM
2 µM (≈ 1.17 µg/mL) | 0.5 µM (≈ 0.293 µg/mL) |  |  |  | C#CCN(Cc1cc2c(=O)n(C)c(CN3CCC(O)CC3)nc2cc1Cl)c1ccc(C(=O)NCc2cccnc2)cc1 | 0.72 nM | 0.7 nM | 18000 nM
